The target in experiment [1] is Human immunodeficiency virus type 1 protease (Human immunodeficiency virus 1, UniProt Q72874). The experiment in a line: Inhibitory activity against HIV-1 protease. The gist of the method:
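Recombinant HIV-1 protease refolded from E. coli inclusion bodies; substrate GSP (H-Val-Ser-Gln-Asn-Tyr-Pro-Ile-Val-OH) at 2.5 mM. Run at 30 °C in 100 mM sodium acetate pH 5.5 with 10% glycerol, 5% ethylene glycol, 0.1% Nonidet P-40. Inhibitor added before enzyme, five to seven concentrations. Stopped at 30 min with TFA, products by HPLC; Ki from Dixon plots.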

Experiment [2] in a line: The compound was tested for its antiviral activity against vaccinia virus in CV-1 monkey cells at 10 uM. The class given is functional. The note with it: Cercopithecidae.

Where only a bound is given, the exact number is not on record here.

For the molecule `CC[C@H](C)[C@H](NC(=O)[C@@H](Cc1ccccc1)[C@@H](O)[C@H](O)[C@H](Cc1ccccc1)NC(=O)[C@H](Cc1c[nH]cn1)NC(=O)COc1cccc2ccccc12)C(=O)NCc1ccccn1`, the inhibition constant Ki in experiment [1] was found to be 12 nM.

In experiment [1], `CC[C@H](C)[C@H](NC(=O)[C@H](C(C)C)[C@@H](O)[C@H](O)[C@H](CC1CCCCC1)NC(=O)[C@H](Cc1c[nH]cn1)NC(=O)COc1ccccc1)C(=O)NCc1ccccn1` showed a Ki of 2 nM. Testing at 10 µM in experiment [2] gave an inhibition of 100%.

`CC[C@H](C)[C@H](NC(=O)[C@H](C(C)C)[C@@H](O)[C@H](O)[C@H](CC(C)C)NC(=O)[C@H](Cc1c[nH]cn1)NC(=O)COc1ccccc1)C(=O)NCc1ccccn1` gave a Ki in experiment [1] of 5 nM.

Turning to `CC[C@H](C)[C@H](NC(=O)[C@H](C(C)C)[C@H](O)[C@H](O)[C@H](CC(C)C)NC(=O)[C@H](Cc1c[nH]cn1)NC(=O)[C@@H](Cc1ccccc1)NC(=O)OC(C)(C)C)C(=O)NCc1ccccn1`, the Ki in experiment [1] came out at 500 nM.

`CC[C@H](C)[C@H](NC(=O)[C@H](CC1CCCCC1)[C@@H](O)[C@H](O)[C@H](CC1CCCCC1)NC(=O)[C@H](Cc1c[nH]cn1)NC(=O)COc1cccc2ccccc12)C(=O)NCc1ccccn1` yielded a Ki in experiment [1] of 26 nM.

In experiment [1], `CC[C@H](C)[C@H](NC(=O)[C@H](C(C)C)[C@@H](O)[C@H](O)[C@H](CC1CCCCC1)NC(=O)[C@H](Cc1c[nH]cn1)NC(=O)CN)C(=O)NCc1ccccn1` returned a Ki of 11 nM. Also, at 10 µM the inhibition in experiment [2] was 0%.

Turning to `CC[C@H](C)[C@H](NC(=O)[C@@H](CC(C)C)[C@@H](O)[C@H](O)[C@H](CC(C)C)NC(=O)[C@H](Cc1c[nH]cn1)NC(=O)COc1cccc2ccccc12)C(=O)NCc1ccccn1`, the Ki in experiment [1] amounted to 220 nM.

Consider `CC[C@H](C)[C@H](NC(=O)[C@H](C(C)C)[C@@H](O)[C@H](O)[C@H](CC1CCCCC1)NC(=O)[C@H](Cc1c[nH]cn1)NC(=O)COc1cccc2ccccc12)C(=O)NCc1ccccn1`, for which the Ki in experiment [1] was < 1 nM.

Consider `CC[C@H](C)[C@H](NC(=O)[C@H](C(C)C)[C@@H](O)[C@H](O)[C@H](CC(C)C)NC(=O)[C@H](Cc1c[nH]cn1)NC(=O)COc1cccc2ccccc12)C(=O)NCc1ccccn1`, for which the inhibition constant (Ki) in experiment [1] is 5 nM.

Regarding `CC[C@H](C)[C@H](NC(=O)[C@H](C(C)C)[C@@H](O)[C@H](O)[C@H](CC(C)C)NC(=O)[C@H](Cc1c[nH]cn1)NC(=O)[C@@H](Cc1ccccc1)NC(=O)OC(C)(C)C)C(=O)NCc1ccccn1`, in experiment [1], the Ki worked out at 28 nM.

As for `CC[C@H](C)[C@H](NC(=O)[C@H](C(C)C)[C@@H](O)[C@H](O)[C@H](CC1CCCCC1)NC(=O)CC1CCCCC1)C(=O)NCc1ccccn1`, affinity in experiment [1] was put at a Ki of 22 nM. This molecule also came in with an inhibition at 10 µM in experiment [2] of 80%.

For `CC[C@H](C)[C@H](NC(=O)[C@H](C(C)C)[C@@H](O)[C@H](O)[C@H](CC1CCCCC1)NC(=O)[C@H](Cc1c[nH]cn1)NC(=O)CO)C(=O)NCc1ccccn1`, in experiment [1], the Ki is 4 nM. Moreover, the inhibition at 10 µM in experiment [2] is 0%.

On to `CC[C@H](C)[C@H](NC(=O)[C@H](CC(C)C)[C@@H](O)[C@H](O)[C@H](CC1CCCCC1)NC(=O)[C@H](Cc1c[nH]cn1)NC(=O)COc1cccc2ccccc12)C(=O)NCc1ccccn1`, for which, in experiment [1], the Ki worked out at 5 nM.

For `CC[C@H](C)[C@H](NC(=O)[C@H](CC(C)C)[C@@H](O)[C@H](O)[C@H](CC(C)C)NC(=O)[C@H](Cc1c[nH]cn1)NC(=O)COc1cccc2ccccc12)C(=O)NCc1ccccn1`, the Ki in experiment [1] is 7 nM.

Values taken from ChEMBL document CHEMBL1125602, “Inhibitors of the protease from human immunodeficiency virus: design and modeling of a compound containing a dihydroxyethylene isostere insert with high binding affinity and effective antiviral activity” (J Med Chem, 1991).
